Results as given in ChEMBL document CHEMBL2311306, “The precise chemical-physical nature of the pharmacore in FK506 binding protein inhibition: ElteX, a New class of nanomolar FKBP12 ligands” (J Med Chem, 2013).

The compounds below were run against Peptidyl-prolyl cis-trans isomerase FKBP1A (Homo sapiens) (UniProt P62942) (assay: Binding affinity to FKBP12 PPI domain (unknown origin) in water bulk solution by fluorescence spectrophotometric analysis relative to FK506).
Peptidyl-prolyl cis-trans isomerase FKBP1A (Homo sapiens), sequence (P62942 whole entry, the tested form may be a part): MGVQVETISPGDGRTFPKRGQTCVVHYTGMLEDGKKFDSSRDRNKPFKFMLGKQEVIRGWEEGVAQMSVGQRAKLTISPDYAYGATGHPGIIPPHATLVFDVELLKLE

Point of comparison: COc1cc(OC)c(C(=O)C(=O)N2CCCC[C@H]2C(=O)OC(CCCc2ccccc2)CCCc2ccncc2)c(OC)c1 (some centres undefined), Ratio 1.2. Against it:
- CCC[C@@H](CCc1ccccc1)OC(=O)[C@@H]1CCCCN1C(=O)C(=O)c1ccccc1 — lower, 1.1
- CCC(C)(C)C(=O)C(=O)N1CCCC[C@H]1C(=O)O[C@@H](CCc1ccccc1)c1ccccc1 — higher, 750
- CO[C@H]1C[C@@H]2CC[C@@H](C)[C@@](O)(O2)C(=O)C(=O)N2CCCC[C@H]2C(=O)O[C@H]([C@H](C)C[C@@H]2CC[C@@H](O)[C@H](OC)C2)CC(=O)[C@H](C)/C=C(\C)[C@@H](O)[C@@H](OC)C(=O)[C@H](C)C[C@H](C)/C=C/C=C/C=C/1C — lower, 0.5
- CCC[C@H](CCc1ccccc1)OC(=O)[C@@H]1CCCCN1C(=O)C(=O)c1ccccc1 — higher, 1.6
- C=CC[C@@H]1/C=C(\C)C[C@H](C)C[C@H](OC)[C@H]2O[C@@](O)(C(=O)C(=O)N3CCCC[C@H]3C(=O)O[C@H](/C(C)=C/[C@@H]3CC[C@@H](O)[C@H](OC)C3)[C@H](C)[C@@H](O)CC1=O)[C@H](C)C[C@@H]2OC — lower, 1
- CCC(C)(C)C(=O)C(=O)N1CCCC[C@H]1C(=O)O[C@H](CCc1ccccc1)c1ccccc1 — higher, 25
- CCCC(CCc1ccccc1)NC(=O)[C@@H]1CCCCN1C(=O)C(=O)c1ccccc1 (mixture of isomers) — higher, 5

These compounds were tested against Peptidyl-prolyl cis-trans isomerase FKBP1A (Homo sapiens) (UniProt P62942) (assay: Apparent binding affinity to FKBP12 PPI domain (unknown origin) in PBS at pH 7 by fluorescence spectrophotometric analysis relative to FK506).
In short: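 FKBP12, final 1 µM, diluted from a PBS stock (pH 7.4, 0.15 M NaCl) into phosphate buffer at 15 °C. Ligand 1–200 nM, final DMSO <0.3% v/v. Intrinsic Trp fluorescence quenching: excitation 280 nm, emission 325 nm, ligand-only spectra subtracted. Apparent Kd fitted from intensity versus ligand concentration, expressed as ratio to FK506 under identical conditions. At least 2 replicates, 3–4 at low concentrations.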

Work on O=C(C(=O)N1CCCC[C@H]1C(=O)NCCCc1ccccc1)c1ccccc1 yielded a Kd(app) of 0.5.
